Results published in PMC9055496 (RSC Advances, 2020).
Entries after “also recorded” stand apart in the source; their conditions may differ. Like-named read-outs stand apart in the source and are kept apart here.

Key:
[1] = cited from earlier work
[2] = cited from earlier work; remark: listed apart in the source
[3] = format: in vivo, Sprague-Dawley rats; conditions: for Number of metabolites detected and tentatively identified: rat bile, urine, plasma and feces, oral 100 mg kg^−1; for Metabolic stability, comparison in words: rat in vivo metabolite profile, HFBA vs HPABA, R-HFBA vs S-HFBA
Method in brief: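 Fasted male Sprague-Dawley rats (n = 5/group) received a single 100 mg kg−1 gavage in 0.5% CMC-Na. Urine and feces were collected 0–24 h in metabolic cages, heparinised plasma at 0.5, 3 and 6 h, and bile 0–12 h from bile-duct-catheterised rats. Feces were powdered and sonicated in methanol for 30 min. Analysis was by UHPLC-FT-ICR-MS, positive ESI, m/z 50–1000, with MS/MS at 10 eV.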

[4] = Total cumulative excretion in three routes; format: in vivo, Sprague-Dawley rats; conditions: rat, oral 50 mg kg^−1, unchanged drug
Method in brief: (§1)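 Male Sprague-Dawley rats (220 ± 20 g), fasted 12 h, given 50 mg kg−1 by gavage in 0.5% CMC-Na (n = 5/group). Urine and feces were collected in metabolic cages at intervals to 48 h; feces were air-dried, weighed and homogenised in saline. Bile-duct-cannulated rats (ether anaesthesia) were dosed after recovery, with bile collected every 2 h to 12 h. Unchanged drug was measured by UHPLC-MS/MS (positive ESI MRM, internal standard; LLOQ 0.005 μg mL−1).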

[5] = cited from earlier work; remark: listed apart in the source
[6] = Urinary excretion of unchanged drug in rats after a single oral dose; format: in vivo, Sprague-Dawley rats; conditions: rat; for Time period of highest urinary excretion ratio: oral 50 mg kg^−1; for Cumulative amount in urine: n = 5, mean ± SD; for Cumulative urinary excretion, share of the total dose: oral 50 mg kg^−1, during 48 h, unchanged drug
Method in brief: as §1

[7] = format: in vivo, Sprague-Dawley rats; conditions: for Cumulative amount in bile: bile duct cannulated rat, n = 5, mean ± SD; for Cumulative biliary excretion, share of the dose: rat, oral 50 mg kg^−1, during 12 h, unchanged drug
Method in brief: as §1

[8] = Fecal excretion of unchanged drug in rats after a single oral dose; format: in vivo, Sprague-Dawley rats; conditions: rat; for Time period of highest fecal excretion ratio: oral 50 mg kg^−1; for Cumulative amount in feces: n = 5, mean ± SD; for Accumulative fecal excretion, share of the total dose: unchanged drug
Method in brief: as §1

[9] = cited from earlier work; remark: listed apart in the source
[10] = rats, oral (oral or intravenous) administration of each enantiomer

SMILES: CC(O)C(=O)Nc1ccc(C(F)(F)F)cc1C(=O)O (stereo not shown) [R-HFBA, 2-(2-Hydroxypropanamido)-5-trifluoromethyl benzoic acid]
- Antiplatelet aggregation activity compared with aspirin [1]: superior to aspirin
- AUC compared with S-HFBA [2, 10]: greater; also recorded: larger
- Clearance (CL) compared with S-HFBA [2, 10]: significantly lower
- t1/2 compared with S-HFBA [2, 10]: greater; also recorded: longer
- Number of metabolites detected and tentatively identified [3]: 7
- Metabolic stability, comparison in words [3]: more metabolically stable than S-HFBA
- Total cumulative excretion in three routes, share of the dose [4]: 65.8%
- Gastrointestinal toxicity compared with aspirin [5]: less
- Time period of highest urinary excretion ratio [6]: 0 to 2 h
- Cumulative amount in urine ([6]; oral 50 mg kg^−1, 2 h): 2747 ± 332 µg
- Cumulative amount in urine ([6]; oral 50 mg kg^−1, 4 h): 3149 ± 292 µg
- Cumulative amount in urine ([6]; oral 50 mg kg^−1, 6 h): 3309 ± 457 µg
- Cumulative amount in urine ([6]; oral 50 mg kg^−1, 8 h): 3894 ± 504 µg
- Cumulative amount in urine ([6]; oral 50 mg kg^−1, 10 h): 4010 ± 450 µg
- Cumulative amount in urine ([6]; oral 50 mg kg^−1, 12 h): 4117 ± 435 µg
- Cumulative amount in urine ([6]; oral 50 mg kg^−1, 24 h): 4333 ± 518 µg
- Cumulative amount in urine ([6]; oral 50 mg kg^−1, 36 h): 4394 ± 485 µg
- Cumulative amount in urine ([6]; oral 50 mg kg^−1, 48 h): 4425 ± 478 µg
- Cumulative urinary excretion, share of the total dose [6]: 40.2%
- Cumulative amount in bile ([7]; oral 50 mg kg^−1, 2 h): 185.3 ± 8.20 µg
- Cumulative amount in bile ([7]; oral 50 mg kg^−1, 4 h): 531.7 ± 95.4 µg
- Cumulative amount in bile ([7]; oral 50 mg kg^−1, 6 h): 783.1 ± 56.6 µg
- Cumulative amount in bile ([7]; oral 50 mg kg^−1, 8 h): 925.9 ± 68.1 µg
- Cumulative amount in bile ([7]; oral 50 mg kg^−1, 10 h): 1075 ± 62.6 µg
- Cumulative amount in bile ([7]; oral 50 mg kg^−1, 12 h): 1239 ± 54.6 µg
- Cumulative biliary excretion, share of the dose [7]: 11.3%
- Time period of highest fecal excretion ratio [8]: 6 to 8 h
- Cumulative amount in feces ([8]; oral 50 mg kg^−1, 2 h): 6.300 ± 1.60 µg
- Cumulative amount in feces ([8]; oral 50 mg kg^−1, 4 h): 11.00 ± 3.50 µg
- Cumulative amount in feces ([8]; oral 50 mg kg^−1, 6 h): 254.1 ± 400 µg
- Cumulative amount in feces ([8]; oral 50 mg kg^−1, 8 h): 1216 ± 518 µg
- Cumulative amount in feces ([8]; oral 50 mg kg^−1, 10 h): 1980 ± 512 µg
- Cumulative amount in feces ([8]; oral 50 mg kg^−1, 12 h): 2362 ± 629 µg
- Cumulative amount in feces ([8]; oral 50 mg kg^−1, 24 h): 2687 ± 598 µg
- Cumulative amount in feces ([8]; oral 50 mg kg^−1, 36 h): 2782 ± 635 µg
- Cumulative amount in feces ([8]; oral 50 mg kg^−1, 48 h): 2817 ± 626 µg
- Accumulative fecal excretion, share of the total dose ([8]; oral 50 mg kg^−1, 48 h): 25.6%
- Anti-inflammatory activity compared with aspirin [9]: superior to aspirin

SMILES: CC(O)C(=O)Nc1ccc(C(F)(F)F)cc1C(=O)O (stereo not shown) [S-HFBA, 2-(2-Hydroxypropanamido)-5-trifluoromethyl benzoic acid]
- Antiplatelet aggregation activity compared with aspirin [1]: superior to aspirin
- Number of metabolites detected and tentatively identified [3]: 8
- Total cumulative excretion in three routes, share of the dose [4]: 58.5%
- Gastrointestinal toxicity compared with aspirin [5]: less
- Time period of highest urinary excretion ratio [6]: 0 to 2 h
- Cumulative amount in urine ([6]; oral 50 mg kg^−1, 2 h): 1831 ± 253 µg
- Cumulative amount in urine ([6]; oral 50 mg kg^−1, 4 h): 2525 ± 285 µg
- Cumulative amount in urine ([6]; oral 50 mg kg^−1, 6 h): 2713 ± 185 µg
- Cumulative amount in urine ([6]; oral 50 mg kg^−1, 8 h): 3098 ± 279 µg
- Cumulative amount in urine ([6]; oral 50 mg kg^−1, 10 h): 3249 ± 294 µg
- Cumulative amount in urine ([6]; oral 50 mg kg^−1, 12 h): 3313 ± 319 µg
- Cumulative amount in urine ([6]; oral 50 mg kg^−1, 24 h): 3413 ± 251 µg
- Cumulative amount in urine ([6]; oral 50 mg kg^−1, 36 h): 3469 ± 216 µg
- Cumulative amount in urine ([6]; oral 50 mg kg^−1, 48 h): 3489 ± 225 µg
- Cumulative urinary excretion, share of the total dose [6]: 31.7%
- Cumulative amount in bile ([7]; oral 50 mg kg^−1, 2 h): 170.8 ± 14.1 µg
- Cumulative amount in bile ([7]; oral 50 mg kg^−1, 4 h): 515.4 ± 77.5 µg
- Cumulative amount in bile ([7]; oral 50 mg kg^−1, 6 h): 571.8 ± 95.4 µg
- Cumulative amount in bile ([7]; oral 50 mg kg^−1, 8 h): 652.9 ± 50.7 µg
- Cumulative amount in bile ([7]; oral 50 mg kg^−1, 10 h): 745.6 ± 57.7 µg
- Cumulative amount in bile ([7]; oral 50 mg kg^−1, 12 h): 817.0 ± 90.9 µg
- Cumulative biliary excretion, share of the dose [7]: 7.4%
- Time period of highest fecal excretion ratio [8]: 10 to 12 h
- Cumulative amount in feces ([8]; oral 50 mg kg^−1, 2 h): 5.800 ± 7.70 µg
- Cumulative amount in feces ([8]; oral 50 mg kg^−1, 4 h): 17.60 ± 18.9 µg
- Cumulative amount in feces ([8]; oral 50 mg kg^−1, 6 h): 89.90 ± 80.3 µg
- Cumulative amount in feces ([8]; oral 50 mg kg^−1, 8 h): 791.6 ± 519 µg
- Cumulative amount in feces ([8]; oral 50 mg kg^−1, 10 h): 1604 ± 459 µg
- Cumulative amount in feces ([8]; oral 50 mg kg^−1, 12 h): 2470 ± 203 µg
- Cumulative amount in feces ([8]; oral 50 mg kg^−1, 24 h): 2764 ± 248 µg
- Cumulative amount in feces ([8]; oral 50 mg kg^−1, 36 h): 2878 ± 213 µg
- Cumulative amount in feces ([8]; oral 50 mg kg^−1, 48 h): 2944 ± 252 µg
- Accumulative fecal excretion, share of the total dose ([8]; oral 50 mg kg^−1, 48 h): 26.8%
- Anti-inflammatory activity compared with aspirin [9]: superior to aspirin

SMILES: CC(O)C(=O)Nc1ccc(C(F)(F)F)cc1C(=O)O (stereo not shown) [HFBA, 2-(2-Hydroxypropanamido)-5-trifluoromethyl benzoic acid]
- Bioavailability compared with HPABA [2]: better
- Half-life compared with HPABA [2]: longer
- Number of metabolites detected and tentatively identified [3]: 8
- Metabolic stability, comparison in words [3]: more metabolically stable than HPABA
